Assay results taken from ChEMBL document CHEMBL1142655, “Cytotoxicity of cis-platinum(II) conjugate models. The effect of chelating arms and leaving groups on cytotoxicity: a quantitative structure-activity relationship approach” (J Med Chem, 2005).

Key:
A2780 [1] = test: Inhibitory concentration against human A2780 ovarian adenocarcinoma cell line; type: functional, cell-based
How it was run: (§1)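 Cells kept in RPMI1640 with 10% fetal calf serum, 2 mM L-glutamine and 1% antibiotics at 37 °C, 5% CO2. Cp8 subline was derived by chronic cisplatin exposure. 1 × 10^3 cells/well grew 24 h, then were exposed to 0-500 µM final for 120 h (DMSO ≤0.1% final). MTT was read after 3 h, A570. Run three times in quadruplicate. IC50 from nonlinear regression; mean ± SE.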

A2780 [2] = test: Inhibitory concentration against cisplatin-resistant A2780 human ovarian adenocarcinoma cell line; type: functional, cell-based; how it was run: as §1

Row | IC50 (A2780 [1]) | IC50 (A2780 [2]) | Substance
1 | 0.48 µM | 6.62 µM | OXALIPLATIN
2 | 7.66 µM | 123 µM | CARBOPLATIN
3 | 5.55 µM | 118 µM | DICHLORO(ETHYLENEDIAMINE) PLATINUM (II)
4 | 1.37 µM | 45 µM | CISPLATIN
